In ChEMBL document CHEMBL1125837, “Nicotinamide ethers: novel inhibitors of calcium-independent phosphodiesterase and [3H]rolipram binding” (J Med Chem, 1991):

Legend:
[1] = molecular target: T1, Phosphodiesterase 4 (Rattus norvegicus, UniProt P14270+P14646+P14644+P54748); test: Inhibition of [3H]rolipram binding to rat brain membranes.; format: cell membranes, Membrane
Summary of the method: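 Rat brain homogenized in ice-cold 50 mM Tris/1.2 mM MgCl2, pH 8.0, washed twice by centrifugation and used at 0.5 mg protein/mL. Incubated with [3H]rolipram and test compound at various concentrations for 30 min at 25 °C, in triplicate. Glass-fiber filtration, three ice-cold washes, scintillation counting. IC50 from semilog plots of percent inhibition vs concentration.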

[2] = molecular target: T1, Phosphodiesterase 4; test: Inhibition of [3H]cAMP (NEN NET-275) binding to Calcium-Independent Phosphodiesterase from rat brain.
Summary of the method: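 Enzyme from fresh rat brain (Davis method). Test compound or vehicle with enzyme in [3H]cAMP substrate in Tris-HCl/MgCl2 buffer, 37 °C for 8 min, in triplicate. Stopped by boiling 2 min. Carrier 5'-AMP added; boronate affinity gel separated [3H]-5'-AMP from cAMP, and product counted by scintillation. IC50 from dose-response curves of three log concentrations, each in triplicate.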

[3] = species: Mus musculus; test: Minimal effective peroral dose in mouse reserpine hypothermia test; format: functional; details: po, read-out: MED

IC50 [1] [µM] | IC50 [2] [µM] | Structure (SMILES) | minimal effective dose [3] [mg/kg]
51 | 4 | O=C(NCc1ccc(F)cc1)c1cccnc1Oc1ccc(F)cc1 | 0.01
29 | 1.8 | O=C(NCc1ccccc1)c1cccnc1Oc1cccc(F)c1 | 0.01
37 | 2.9 | O=C(NCc1ccccc1)c1cccnc1Oc1ccc(F)cc1 | 0.01
43 | 2.2 | O=C(Nc1ccccc1)c1cccnc1Oc1ccc(F)cc1 | 0.001
26 | 0.73 | COc1ccc(CNC(=O)c2cccnc2Oc2ccc(F)cc2)cc1 | 3.2
> 100 | 10 | O=C(NCc1ccccc1)c1cccnc1Oc1ccccc1F | 0.01
100 | 3.1 | COc1ccc(Oc2ncccc2C(=O)NCc2ccccc2)cc1 | 0.01
49 | 1.8 | O=C(NCc1ccccc1)c1cccnc1Oc1ccccc1 | 0.32
25 | 0.54 | Cc1ccc(CNC(=O)c2cccnc2Oc2ccc(F)cc2)cc1 | 0.001

Further lines, the compound ahead of its results:

Structure (SMILES) | IC50 [1] [µM] | IC50 [2] [µM] | minimal effective dose [3] [mg/kg]
COc1cccc(Oc2ncccc2C(=O)NCc2ccccc2)c1 | 23 | 2.5 | 0.01
CC(C)NC(=O)c1cccnc1Oc1ccc(F)cc1 | 26 | 3.1 | 0.001
O=C(NCc1ccccc1)c1cccnc1Oc1cccc(C(F)(F)F)c1 | 54 | 6.5 | 3.2
COC(=O)c1cccc(Oc2ncccc2C(=O)NCc2ccccc2)c1 | 6.6 | 1.4 | 0.001
O=C(NCc1ccccc1)c1cccnc1OC1CC2CCC1C2 (stereo unspecified) | 27 | 0.22 | 1
O=C(NCc1ccccc1)c1cccnc1Oc1ccc(Cl)c(Cl)c1 | 19 | 2.2 | > 3.2
COc1ccccc1Oc1ncccc1C(=O)NCc1ccccc1 | > 100 | > 10 | > 3.2
N#Cc1cccc(Oc2ncccc2C(=O)NCc2ccccc2)c1 | 22 | 9.8 | 0.1
